Reference: ChEMBL document CHEMBL1156147, “Phosphoramidates of 2'-beta-D-arabinouridine (AraU) as phosphate prodrugs; design, synthesis, in vitro activity and metabolism” (Bioorg Med Chem, 2010)
Calls of active or inactive are those of the source. The rule behind the calls is not given here.

Tests used:
U-937 = test: Cytostatic activity human U937 cells; type: functional, cell-based
How it was run: (§1)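 Leukaemia cells were exposed to serial dilutions from 100 μM down to 0.02 μM for 72 h at 37 °C, 5% CO2. MTS was then added for a further 4 h. Absorbance was read at 490 nm and viability calculated relative to untreated controls. IC50 is the concentration at which 50% of cells are no longer viable.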

Coxsackievirus B4 = test: Antiviral activity against Coxsackievirus B4 assessed as inhibition of virus-induced cytopathicity by cell based assay; type: functional, organism-based
How it was run: (§2)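 Cytopathicity reduction in confluent HEL, Vero, HeLa, CFKC or MDCK monolayers. Cells were inoculated with 100 CCID50 of virus and allowed 1–2 h adsorption. Residual virus was then removed and cells were incubated with serially varied compound. CPE was scored once complete in untreated infected controls. EC50 is the concentration halving virus-induced cytopathicity.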

[1] = tested on: Human immunodeficiency virus 1; test: Antiviral activity against HIV1 3B infected human CEM cells assessed as inhibition of syncytia formation after 4 days; type: functional, organism-based; details: CCRF-CEM
How it was run: (§3)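 Human CEM cells (~3 × 10^5 cells/mL) were infected with ~100 CCID50/mL of HIV-1(IIIB) or HIV-2(ROD) and seeded with compound dilutions. Syncytia formation was examined microscopically after 4 days at 37 °C. EC50 is the concentration reducing virus-induced cytopathicity by 50%.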

[2] = Metabolic stability assessed as half life in the presence of carboxypeptidase Y after 3 hrs at pH 7.6; type: ADME; details: Saccharomyces cerevisiae (yeast)
L1210 = test: Cytostatic activity mouse L1210 cells; type: functional, cell-based
Punta Toro virus = test: Antiviral activity against Punta Toro virus assessed as inhibition of virus-induced cytopathicity by cell based assay; type: functional, organism-based; how it was run: as §2
NB-4 = test: Cytostatic activity against human NB4 cells; type: functional, cell-based; how it was run: as §1
Human alphaherpesvirus 2 = test: Antiviral activity against Herpes simplex virus2 G assessed as inhibition of virus-induced cytopathicity by cell based assay; type: functional, organism-based; details: strain G; how it was run: as §2
[3] = tested on: Mammalian orthoreovirus 1; test: Antiviral activity against Reovirus 1 assessed as inhibition of virus-induced cytopathicity by cell based assay; type: functional, organism-based; how it was run: as §2
LoVo = test: Cytostatic activity against human LoVo cells after 96 hrs by MTT assay; type: functional, cell-based
How it was run: (§4)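 Cells were seeded at 5 × 10^3 per well and allowed 24 h to adhere. Compound was added from DMSO stocks as decimal dilutions (final 0.1–100 μM) for 96 h at 37 °C, 5% CO2. MTT (final 0.5 mg/mL) was added for 4 h and formazan solubilised in 10% Triton X-100/PBS. Absorbance was read at 540 nm. IC50 is inhibition relative to control.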

PC-3 = test: Cytostatic activity against human PC3 cells after 96 hrs by MTT assay; type: functional, cell-based; details: PC-3, 96 h; how it was run: as §4
MCF7 = test: Cytostatic activity against human MCF7 cells after 96 hrs by MTT assay; type: functional, cell-based; details: MCF7, 96 h; how it was run: as §4
Vaccinia virus = test: Antiviral activity against Vaccinia virus lederle assessed as inhibition of virus-induced cytopathicity by cell based assay; type: functional, organism-based; details: Orthopoxvirus vaccinia
[4] = tested on: Human immunodeficiency virus 2; test: Antiviral activity against HIV2 infected human CEM cells assessed as inhibition of syncytia formation after 4 days; type: functional, organism-based; details: CCRF-CEM; how it was run: as §3
KG-1 = test: Cytostatic activity human KG1 cells; type: functional, cell-based; how it was run: as §1
Human alphaherpesvirus 1 [5] = test: Antiviral activity against thymidine kinase deficient acyclovir resistant HSV1 KOS assessed as inhibition of virus-induced cytopathicity by cell based assay; type: functional, organism-based
A549 = test: Cytostatic activity against human A549 cells after 96 hrs by MTT assay; type: functional, cell-based; details: A549, 96 h; how it was run: as §4
Influenza A virus [6] = test: Antiviral activity against influenza A virus H1N1 assessed as inhibition of virus-induced cytopathicity by cell based assay; type: functional, organism-based
HL-60 = test: Cytostatic activity against human HL60 cells; type: functional, cell-based; how it was run: as §1
Human respirovirus 3 = test: Antiviral activity against Human parainfluenza virus 3 assessed as inhibition of virus-induced cytopathicity by cell based assay; type: functional, organism-based; how it was run: as §2
Influenza A virus [7] = test: Antiviral activity against influenza A virus H3N2 assessed as inhibition of virus-induced cytopathicity by cell based assay; type: functional, organism-based
[8] = tested on: Vesicular stomatitis virus; test: Antiviral activity against Vesicular stomatitis virus assessed as inhibition of virus-induced cytopathicity by cell based assay; type: functional, organism-based
Human alphaherpesvirus 1 [9] = test: Antiviral activity against HSV1 KOS assessed as inhibition of virus-induced cytopathicity by cell based assay; type: functional, organism-based; how it was run: as §2
[10] = tested on: Respiratory syncytial virus; test: Antiviral activity against Respiratory syncytial virus Long assessed as inhibition of virus-induced cytopathicity by cell based assay; type: functional, organism-based; how it was run: as §2
CCRF-CEM = test: Cytostatic activity human CEM cells; type: functional, cell-based
Sindbis virus = test: Antiviral activity against Sindbis virus assessed as inhibition of virus-induced cytopathicity by cell based assay; type: functional, organism-based; how it was run: as §2

Compound	IC50 (U-937)	inhibition (Coxsackievirus B4)	inhibition [1]	IC50 (L1210)	inhibition (Punta Toro virus)	IC50 (NB-4)	inhibition (Human alphaherpesvirus 2)	inhibition [3]	inhibition (Vaccinia virus)	inhibition [4]	IC50 (KG-1)	inhibition (Human alphaherpesvirus 1 [5])	inhibition (Influenza A virus [6])	IC50 (HL-60)	inhibition (Human respirovirus 3)	inhibition (Influenza A virus [7])	inhibition [8]	inhibition (Human alphaherpesvirus 1 [9])	inhibition [10]	IC50 (CCRF-CEM)	other results
C[C@H](NP(=O)(OC[C@H]1O[C@@H](n2ccc(=O)[nH]c2=O)[C@@H](O)[C@@H]1O)Oc1ccccc1)C(=O)OCc1ccccc1 (some centres not stated)	92 µM	inactive	inactive	184 µM	inactive	38 µM	inactive	inactive	inactive	inactive	63 µM	inactive	inactive	> 100 µM	inactive	inactive	inactive	inactive	inactive	188 µM	half-life [2]: 15 min; IC50 (LoVo): > 100 µM; IC50 (PC-3): > 100 µM; IC50 (MCF7): > 100 µM; IC50 (A549): > 100 µM; inhibition (Sindbis virus): inactive
COC(=O)[C@H](C)NP(=O)(OC[C@H]1O[C@@H](n2ccc(=O)[nH]c2=O)[C@@H](O)[C@@H]1O)Oc1ccccc1 (some centres not stated)	> 100 µM	inactive	inactive	> 500 µM	inactive	53 µM	inactive	inactive	inactive	inactive	32 µM	inactive	inactive	> 100 µM	inactive	inactive	inactive	inactive	inactive	> 500 µM	IC50 (LoVo): > 100 µM; IC50 (PC-3): > 100 µM; IC50 (MCF7): > 100 µM; IC50 (A549): > 100 µM; inhibition (Sindbis virus): inactive
O=c1ccn([C@@H]2O[C@H](CO)[C@@H](O)[C@@H]2O)c(=O)[nH]1 [ARAURIDINE]	> 100 µM	inactive	inactive	170 µM	inactive	69 µM	inactive	inactive	inactive	inactive	25 µM	inactive	inactive	90 µM	inactive	inactive	inactive	inactive	inactive	> 500 µM	inhibition (Sindbis virus): inactive
CC(C)OC(=O)[C@H](C)NP(=O)(OC[C@H]1O[C@@H](n2ccc(=O)[nH]c2=O)[C@@H](O)[C@@H]1O)Oc1cccc2ccccc12 (some centres not stated)	> 100 µM	inactive	inactive	250 µM	inactive	77 µM	inactive	inactive	inactive	inactive	67 µM	inactive	inactive	84 µM	inactive	inactive	inactive	inactive	inactive	181 µM	IC50 (LoVo): > 100 µM; IC50 (PC-3): > 100 µM; IC50 (MCF7): > 100 µM; IC50 (A549): > 100 µM; inhibition (Sindbis virus): inactive
O=C(CNP(=O)(OC[C@H]1O[C@@H](n2ccc(=O)[nH]c2=O)[C@@H](O)[C@@H]1O)Oc1ccccc1)OCc1ccccc1 (some centres not stated)	> 100 µM	inactive	inactive	256 µM	inactive	52 µM	inactive	inactive	inactive	inactive	39 µM	inactive	inactive	> 100 µM	inactive	inactive	inactive	inactive	inactive	196 µM	IC50 (LoVo): > 100 µM; IC50 (PC-3): > 100 µM; IC50 (MCF7): > 100 µM; IC50 (A549): > 100 µM; inhibition (Sindbis virus): inactive
C[C@@H](NP(=O)(OC[C@H]1O[C@@H](n2ccc(=O)[nH]c2=O)[C@@H](O)[C@@H]1O)Oc1ccccc1)C(=O)OCc1ccccc1 (some centres not stated)	> 100 µM	inactive	inactive	470 µM	inactive	88 µM	inactive	inactive	inactive	inactive	90 µM	inactive	inactive	92 µM	inactive	inactive	inactive	inactive	inactive	313 µM	IC50 (LoVo): > 100 µM; IC50 (PC-3): > 100 µM; IC50 (MCF7): 50 µM; IC50 (A549): > 100 µM; inhibition (Sindbis virus): inactive
